# Results of several laboratories.
# Lines come from different studies, so protocols differ.
# Target: Sigma non-opioid intracellular receptor 1 (SIGMAR1, Homo sapiens, UniProt Q99720)
Structure (SMILES),test,conditions,Ki [µM]
COc1ccc2ccn(CCCCN3CCc4cc(OC)c(OC)cc4C3)c2c1,"ligand displacement, radioligand",cell membranes,0.357
COc1ccccc1N1CCN(CCCCNC(=O)c2cc3cc(OCCF)ccc3[nH]2)CC1,cell-free assay,,> 10
CCCn1nc(C(=O)N2CCCCC2)c2c1CCC(NCCN1CCCCC1)C2 (stereo not drawn),"ligand displacement, radioligand",,> 10
COc1ccc2ccn(CCCCN3Cc4cc(OC)c(OC)cc4C3)c2c1,"ligand displacement, radioligand",cell membranes,0.07
OCCCN1CC[C@@H]2C[C@H]1c1cc(-c3ccc(C(F)(F)F)cc3)ccc12,"ligand displacement, radioligand",,0.167
CCCn1nc(C(=O)N(C)C)c2c1CCC(NCc1ccc(Cl)cc1)C2 (stereo not drawn),"ligand displacement, radioligand",,> 10
COc1cc2c(cc1OC)CN(CCCCn1ccc3c(OC)cccc31)CC2,"ligand displacement, radioligand",cell membranes,0.259
COc1ccccc1N1CCN(CCCCNC(=O)c2cc3cc(O)ccc3[nH]2)CC1,cell-free assay,,> 10
CCCn1nc(C(=O)N2CCCCC2)c2c1CCC(N1CCN(c3ccc([N+](=O)[O-])cc3)CC1)C2 (stereo not drawn),"ligand displacement, radioligand",,1.59
CC(C)(C)Oc1cc(CCC(C)(C)N2Cc3ccc(S(C)(=O)=O)cc3C2)ccc1O,"ligand displacement, radioligand",cell membranes,0.063
COc1ccc2[nH]c(C(=O)NC/C=C/CN3CCN(c4ccccc4OC)CC3)cc2c1,cell-free assay,,> 10
CCN(CC)CCCC(C)Nc1ccnc2cc(Cl)ccc12 (stereo not drawn),"ligand displacement, radioligand",,0.741
